According to ChEMBL document CHEMBL5321236, “Fluoro-labelled sp2-iminoglycolipids with immunomodulatory properties” (Eur J Med Chem, 2023):
Calls of active or inactive are those of the source. The rule behind the calls is not given here.

Experiments:
HBL-100 = assay: Growth inhibition of human HBL-100 cells measured after 48 hrs by SRB colorimetric assay; format: functional
Method in brief: (§1)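 NCI-based protocol with sulforhodamine B read-out. Seeded 2500 (A549, HBL-100, HeLa, SW1573), 5000 (T-47D, WiDr, SW1573/P-gp) or 7000 (BJ-hTERT) cells/well. Exposed 48 h to serial decimal dilutions, 0.001–100 μM, from 40 mM DMSO stock. GI50 by NCI formulas; mean of three or more experiments ± SD.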

SW1573 [1] = assay: Growth inhibition of human SW1573 cells measured after 48 hrs by SRB colorimetric assay; format: functional; method in brief: as §1
T47D = assay: Growth inhibition of human T47D cells measured after 48 hrs by SRB colorimetric assay; format: functional; method in brief: as §1
WiDr = assay: Growth inhibition of human WiDr cells measured after 48 hrs by SRB colorimetric assay; format: functional; method in brief: as §1
A549 = assay: Growth inhibition of human A549 cells measured after 48 hrs by SRB colorimetric assay; format: functional; method in brief: as §1
HeLa = assay: Growth inhibition of human HeLa cells measured after 48 hrs by SRB colorimetric assay; format: functional; method in brief: as §1
BV-2 [2] = assay: Protection against LPS induced inflammation in mouse BV-2 cells assessed as decrease in Tnf-alpha mRNA expression at 10 uM incubated for 24 hrs with LPS stimulation by qRT-PCR analysis
BV-2 [3] = assay: Protection against LPS induced inflammation in mouse BV-2 cells assessed as decrease in IL1-beta mRNA expression at 10 uM incubated for 24 hrs with LPS stimulation by qRT-PCR analysis
BV-2 [4] = assay: Cytotoxicity against mouse BV-2 cells at 10 uM measured after 24 hr by crystal violet staining based analysis; format: toxicity, cell-based; settings: bv-2, 24 h
Method in brief: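 Bv.2 cells grown to 70% confluence, exposed 24 h in serum-free medium to 0.1, 1.0, 10 and 25 μM. Fixed with 1% glutaraldehyde, stained with 0.1% crystal violet, dye released in 10% acetic acid, absorbance 590 nm. Mean ± SEM, n ≥ 3 independent experiments.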

SW1573 [5] = assay: Growth inhibition of human SW1573 cells overexpressing P-glycoprotein measured after 48 hrs in presence of verapamil by SRB colorimetric assay; format: functional
Method in brief: as §1, with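 “read-out. Cells grown in RPMI 1640 with 5% FBS and 1 mM glutamine at 37 °C, 5% CO₂.” for “read-out.”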

SW1573 [6] = assay: Growth inhibition of human SW1573 cells overexpressing P-glycoprotein measured after 48 hrs in absence of verapamil by SRB colorimetric assay; format: functional
Method in brief: as §1, with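 “read-out. Cells grown in RPMI 1640 with 5% FBS and 1 mM glutamine at 37 °C, 5% CO₂.” for “read-out.”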

SW1573 [7] = assay: Growth inhibition of human SW1573 cells measured after 48 hrs in absence of verapamil by SRB colorimetric assay; format: functional
Method in brief: as §1, with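 “read-out. Cells grown in RPMI 1640 with 5% FBS and 1 mM glutamine at 37 °C, 5% CO₂.” for “read-out.”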

[8] = Resistance factor, ratio of GI50 for growth inhibition of human SW1573 cells overexpressing P-glycoprotein measured after 48 hrs in presence of verapamil to GI50 for growth inhibition of human SW1573 cells measured after 48 hrs in presence of verapamil; format: functional
Method in brief: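 SW1573 parental and P-gp-overexpressing cells given 48 h exposure to serial dilutions (0.001–100 μM) in medium containing verapamil at a final 10 μM as P-gp transport inhibitor. SRB read-out, GI50 by NCI formulas. Resistance factor taken as GI50 in SW1573/P-gp divided by GI50 in SW1573.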

[9] = Resistance factor, ratio of GI50 for growth inhibition of human SW1573 cells overexpressing P-glycoprotein measured after 48 hrs in absence of verapamil to GI50 for growth inhibition of human SW1573 cells measured after 48 hrs in absence of verapamil; format: functional
Method in brief: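 Resistance factor: GI50 in P-gp-overexpressing SW1573 divided by GI50 in parental SW1573, each from 48 h SRB growth-inhibition assay without verapamil. Values are means of three or more independent experiments.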

SW1573 [10] = assay: Growth inhibition of human SW1573 cells measured after 48 hrs in presence of verapamil by SRB colorimetric assay; format: functional
Method in brief: as §1, with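 “read-out. Cells grown in RPMI 1640 with 5% FBS and 1 mM glutamine at 37 °C, 5% CO₂.” for “read-out.”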

[11] = biological target: Mitogen-activated protein kinase 14 (Mus musculus) (UniProt P47811); assay: Inhibition of LPS-stimulated p38 alpha phosphorylation in mouse BV-2 cells at 10 uM measured after 60 to 90 mins by Western blot analysis; format: cell-based; settings: time 60-90 min
Method in brief: (§2)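 Bv.2 cells exposed with or without LPS for 15–90 min. Protein extracts run on SDS-PAGE, blotted to PVDF, probed with anti-phospho-p38α MAPK and anti-total p38α MAPK (1:1000), ECL detection. Quantified by densitometry, mean ± SEM, n = 3.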

BV-2 [12] = assay: Antiinflammatory activity in mouse BV-2 cells assessed as restoration of […] expression level at 10 uM incubated for 24 hrs with LPS stimulation by qRT-PCR analysis; format: functional, cell-based
Method in brief: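 Bv.2 microglia stimulated with LPS 200 ng/mL with or without compound at 10 μM for 24 h. Arg1 mRNA measured by qRT-PCR, Actinb as housekeeping gene, 2^-ΔΔCT method, fold change relative to basal. n ≥ 4 independent experiments in triplicate.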

[13] = biological target: Mitogen-activated protein kinase 14 (Mus musculus) (UniProt P47811); assay: Inhibition of LPS-stimulated p38 alpha phosphorylation in mouse BV-2 cells at 10 uM measured after 30 mins by Western blot analysis; format: cell-based; method in brief: as §2

Sequence of Mitogen-activated protein kinase 14 (Mus musculus) (P47811 whole entry): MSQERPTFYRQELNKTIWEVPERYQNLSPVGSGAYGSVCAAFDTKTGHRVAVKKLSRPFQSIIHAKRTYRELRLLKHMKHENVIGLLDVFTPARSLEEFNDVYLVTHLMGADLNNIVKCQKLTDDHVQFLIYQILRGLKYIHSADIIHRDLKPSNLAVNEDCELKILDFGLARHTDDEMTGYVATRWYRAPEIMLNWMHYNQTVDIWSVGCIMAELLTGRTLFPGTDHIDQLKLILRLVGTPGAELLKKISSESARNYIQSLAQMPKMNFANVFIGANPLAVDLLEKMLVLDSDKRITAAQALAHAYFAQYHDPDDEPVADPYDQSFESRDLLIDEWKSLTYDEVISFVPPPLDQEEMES

| SMILES | GI50 (HBL-100) [µM] | GI50 (SW1573 [1]) [µM] | GI50 (T47D) [µM] | GI50 (WiDr) [µM] | GI50 (A549) [µM] | GI50 (HeLa) [µM] | Activity (BV-2 [2]) | Activity (BV-2 [3]) | Activity (BV-2 [4]) | GI50 (SW1573 [5]) [µM] | GI50 (SW1573 [6]) [µM] | GI50 (SW1573 [7]) [µM] | RatioGI50 [8] | RatioGI50 [9] | GI50 (SW1573 [10]) [µM] | inhibition [11] | Activity (BV-2 [12]) | inhibition [13] |
| --- | --- | --- | --- | --- | --- | --- | --- | --- | --- | --- | --- | --- | --- | --- | --- | --- | --- | --- |
| CCCCCCCCCCCCS[C@@H]1[C@H](F)[C@@H](OCc2ccccc2)[C@H](O)[C@H]2COC(=O)N21 | 19 | 19 | 18 | 20 | 18 | 13 |  |  |  |  |  |  |  |  |  |  |  |  |
| CCCCCCCCCCCCS(=O)(=O)[C@@H]1[C@H](O)[C@@H](OCc2ccccc2)[C@H](O)[C@H]2COC(=O)N21 | 15 | 10 | 14 | 13 | 7.1 | 9.2 | Active | Active | Non-Toxic |  |  |  |  |  |  |  |  |  |
| CC(=O)O[C@H]1C(=O)[C@@]2(C)[C@H]([C@H](OC(=O)c3ccccc3)[C@]3(O)C[C@H](OC(=O)[C@H](O)[C@@H](NC(=O)c4ccccc4)c4ccccc4)C(C)=C1C3(C)C)[C@]1(OC(C)=O)CO[C@@H]1C[C@@H]2O [PACLITAXEL] |  |  |  |  |  |  |  |  |  | 0.00031 | 0.3 | 0.00053 | 0.7 | 564 | 0.00046 |  |  |  |
| CCCCCCCCCCCCS(=O)(=O)[C@@H]1[C@@H](F)[C@@H](OCc2ccccc2)[C@H](O)[C@H]2COC(=O)N21 | 3.4 | 4.5 | 3.8 | 4.3 | 4.2 | 3.6 |  |  |  |  |  |  |  |  |  |  |  |  |
| O=C1OC[C@@H]2[C@@H](O)[C@H](OCc3ccccc3)[C@H](F)[C@@H](O)N12 | > 100 | > 100 | > 100 | > 100 | > 100 | > 100 |  |  |  |  |  |  |  |  |  |  |  |  |
| CCCCCCCCCCCCS(=O)(=O)[C@@H]1[C@H](F)[C@@H](OCc2ccccc2)[C@H](O)[C@H]2COC(=O)N21 | 4.2 | 4.2 | 9.7 | 3.6 | 4.3 | 3.3 | Active | Active | Non-Toxic |  |  |  |  |  |  | inactive | Active | inactive |
| CCCCCCCCCCCCS[C@@H]1[C@@H](O)[C@@H](O)[C@H](O)[C@H]2COC(=O)N21 | 26 | 25 | 25 | 23 | 18 | 19 |  |  |  |  |  |  |  |  |  |  |  |  |
| O=c1[nH]cc(F)c(=O)[nH]1 [FLUOROURACIL] | 5.5 | 4.3 | 47 | 49 | 2.2 | 15 |  |  |  |  |  |  |  |  |  |  |  |  |
| CCCCCCCCCCCCS[C@@H]1[C@H](F)[C@@H](O)[C@H](O)[C@H]2COC(=O)N21 | 22 | 22 | 21 | 21 | 17 | 19 | Active | Active | Non-Toxic |  |  |  |  |  |  |  |  |  |
| O=C1OC[C@@H]2[C@@H](O)[C@H](O)[C@@H](O)[C@@H](O)N12 | > 100 | > 100 | > 100 | > 100 | > 100 | > 100 |  |  |  |  |  |  |  |  |  |  |  |  |
| O=C1OC[C@@H]2[C@@H](O)[C@H](O)[C@H](F)[C@@H](O)N12 | > 100 | > 100 | > 100 | > 100 | > 100 | > 100 |  |  |  |  |  |  |  |  |  |  |  |  |
| CCCCCCCCCCCCS(=O)(=O)[C@@H]1[C@@H](OC)[C@@H](O)[C@H](O)[C@H]2COC(=O)N21 | 20 | 21 | 17 | 21 | 15 | 20 |  |  |  |  |  |  |  |  |  |  |  |  |
| CCCCCCCCCCCCS[C@@H]1[C@@H](F)[C@@H](OCc2ccccc2)[C@H](O)[C@H]2COC(=O)N21 | 18 | 18 | 20 | 18 | 13 | 19 |  |  |  |  |  |  |  |  |  |  |  |  |
| CCCCCCCCCCCCS[C@@H]1[C@H](O)[C@@H](O)[C@H](O)[C@H]2COC(=O)N21 | 17 | 18 | 18 | 18 | 16 | 17 |  |  |  |  |  |  |  |  |  |  |  |  |
| O=C1OC[C@@H]2[C@@H](O)[C@H](O)[C@H](O)[C@@H](O)N12 | > 100 | > 100 | > 100 | > 100 | > 100 | > 100 |  |  |  |  |  |  |  |  |  |  |  |  |
| O=C1OC[C@@H]2[C@@H](O)[C@H](OCc3ccccc3)[C@@H](F)[C@@H](O)N12 | > 100 | > 100 | > 100 | > 100 | > 100 | > 100 |  |  |  |  |  |  |  |  |  |  |  |  |
| CCCCCCCCCCCCS(=O)(=O)[C@@H]1[C@@H](F)[C@@H](O)[C@H](O)[C@H]2COC(=O)N21 | 7.4 | 3.6 | 10 | 4.3 | 2.9 | 3.1 |  |  |  |  |  |  |  |  |  |  |  |  |
| O=C1OC[C@@H]2[C@@H](O)[C@H](O)[C@@H](F)[C@@H](O)N12 | > 100 | > 100 | > 100 | > 100 | > 100 | > 100 | Active | Active | Non-Toxic |  |  |  |  |  |  |  |  |  |
